M4 ag = human M4 muscarinic receptor agonists, primary screen, CHO-K1 cells, Fluo-8 calcium fluorescence. CHO-K1 hM4/Gqi5; vehicle 0%, full acetylcholine response 100%. activation, % at 3 µM. hit rate 0.14% among 360,000;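 active means activation above the run mean over all test wells plus 3 SD, cut at about 32% in these data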;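 further: peak over basal fluorescence ratio per well then scaled between controls; 0% = DMSO wells and 100% = acetylcholine at EC100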
Target sequence (P08173 whole entry, looked up): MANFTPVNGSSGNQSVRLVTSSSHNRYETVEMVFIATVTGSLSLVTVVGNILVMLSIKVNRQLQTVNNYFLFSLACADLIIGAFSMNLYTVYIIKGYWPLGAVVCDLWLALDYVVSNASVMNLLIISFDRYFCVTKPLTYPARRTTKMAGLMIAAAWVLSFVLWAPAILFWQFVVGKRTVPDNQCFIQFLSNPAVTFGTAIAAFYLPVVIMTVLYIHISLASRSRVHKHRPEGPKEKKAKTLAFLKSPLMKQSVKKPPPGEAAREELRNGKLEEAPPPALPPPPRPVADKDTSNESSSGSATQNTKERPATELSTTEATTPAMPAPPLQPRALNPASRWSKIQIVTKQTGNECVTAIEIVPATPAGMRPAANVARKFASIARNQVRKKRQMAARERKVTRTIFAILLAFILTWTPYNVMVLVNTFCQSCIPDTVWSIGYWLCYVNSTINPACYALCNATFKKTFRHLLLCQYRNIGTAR
CHRM5 antagonist = human M5 muscarinic receptor antagonists, primary screen, CHO cells, Fluo-8 calcium fluorescence; inhibition, % at 3 µM; hit rate 0.59% among 360,000; CHO-hM5 cells, ACh EC80;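 active means inhibition above a per-plate cutoff, the mean of that plate's test compounds plus 3 SD, cut at about 27% in these data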;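 further: 0% = acetylcholine EC80 with DMSO and 100% = DMSO without agonist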
M5 ag = human M5 muscarinic receptor agonists, primary screen, CHO-K1 cells, Fluo-8 calcium fluorescence; activation, % at 3 µM; AID 624037, 2012; CHO-K1 hM5 cells; 0% DMSO wells, 100% maximal acetylcholine response; Muscarinic acetylcholine receptor M5 (Homo sapiens), P08912; hit rate 0.19% among 360,000;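 active means activation above the run's mean over test compounds plus 3 SD, cut at about 23% in these data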;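 further: signal is peak over basal fluorescence ratio across the kinetic read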
M5 PAM = human M5 muscarinic receptor positive allosteric modulators, primary screen, CHO-K1 cells, Fluo-8 calcium fluorescence | CHO-K1 hM5, ACh EC20 PAM; 0% = ACh EC20, 100% = ACh EC100 | hit rate 0.3% among 360,000 | activation, % at 3 µM;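 active means activation above the run cutoff, the mean activation of all test compounds plus 3 SD, cut at about 18% in these data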
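System: CHO-K1 cell line with stable human muscarinic M5 receptor expression | Also added: EC20 acetylcholine as agonist stimulus | Compound: One concentration, 3 µM final (nominal) | Timing: Fluo-8 loading 80 min at 37 °C plus 30 min room temperature | Measured by: Fluo-8 calcium dye fluorescence, kinetic read | Read-out basis: % activation, ACh-normalized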
CHRM4 PAM = human M4 muscarinic receptor positive allosteric modulators, primary screen, CHO-K1 cells, Fluo-8 calcium fluorescence | Muscarinic acetylcholine receptor M4 (Homo sapiens), P08173 | CHO-K1 hM4/Gqi5, ACh EC20; 0% = ACh EC20, 100% = maximal ACh | activation, % at 3 µM | hit rate 0.4% among 360,000 | AID 624126, 2012;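 active means activation above its plate's cutoff, the mean activation of sample wells plus 3 SD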
CHRM4 antagonist = human M4 muscarinic receptor antagonists, primary screen, CHO cells, Fluo-8 calcium fluorescence | Muscarinic acetylcholine receptor M4 (Homo sapiens), P08173 | CHO-hM4 cells, ACh EC80 | inhibition, % at 3 µM | hit rate 0.73% among 360,000 | AID 624125, 2012;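 active means inhibition above its plate's cutoff, the mean inhibition of sample wells plus 3 SD, cut at about 27% in these data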;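 further: 0% = acetylcholine EC80 with DMSO and 100% = DMSO without agonist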
An asterisk follows results filed as active. Most compounds without a hit are left out; they make up all but 1.8% or so of the library.

SMILES	M4 ag	CHRM5 antagonist	M5 ag	M5 PAM	CHRM4 PAM	CHRM4 antagonist
COC(=O)[C@H](CC(C)C)NS(=O)(=O)c1ccc(F)cc1Br	1	-10	1	4	7	-11
COc1ccccc1/C=C/C(=O)OCCN1C(=O)c2ccccc2C1=O	9	9	-3	-5	-20	79*
COc1ccc(C(=O)/C=C2/C(=O)Nc3ccccc32)cc1OC	6	3	8	5	-8	-13
CC(=O)c1ccc(S(=O)(=O)N2CCN(CC(=O)Nc3ccccc3C(=O)NC3CC3)CC2)cc1	14	18	2	-17	-7	6
Cc1ccc(C)c(S(=O)(=O)N2CCN(C(=O)c3cccn3C)CC2)c1	3	0	2	-2	10	-27
CN(C)CCCN1c2ccccc2Sc2ccc3ccccc3c21	12	55*	-12	-44	-12	27*
O=C(NC1CCCCCCC1)c1cc(COc2ccc3ncccc3c2)on1	13	36*	-4	-33	-26	34*
O=c1c2cccnc2n(-c2ccccc2)n1Cc1c(Cl)cccc1Cl	1	12	-2	-3	7	-3
COc1cccc(NC(=O)CSC2=C(C#N)C(c3ccco3)C3=C(CCCC3=O)N2)c1 (stereo not given)	3	6	-1	-9	-1	-2
CC1CCCCN1CCCNC(=O)C1CCN(c2nc3ccccc3o2)CC1 (stereo not given)	1	0	-5	3	-16	55*
Nc1nc(NCCOCCO)nc(NC2CCCCC2)c1[N+](=O)[O-]	2	28*	6	-4	3	3
CCOC(=O)C1=C(COC(=O)CCOc2ccc(C)cc2)NC(=O)NC1C (stereo not given)	2	2	-2	-3	7	5
CCc1ccccc1NC(=O)c1ccc(CN2CCC(Cc3ccccc3)CC2)cc1	6	14	-4	-26	-21	36*
N#CCC(=O)Nc1ccc(C(=O)OCC(=O)Nc2ccccc2Sc2ccccc2)cc1	24	28*	3	-15	-14	20
C(=Cc1c[nH]c2ccccc12)c1nccc2ccccc12	4	22	10	-4	2	-6
CN1CCN(C2=Cc3cc(Cl)ccc3Sc3cc(F)ccc32)CC1	9	45*	-10	-29	-15	50*
CN1C(=O)/C(=C/c2ccccc2OCc2cccc(F)c2)N(C)C1=S	-1	45*	-5	-18	-23	65*
COc1ccc(OC)c(NC(=O)Nc2nc(C(C)N)cs2)c1 (stereo not given)	0	-4	1	-2	4	-3
CC(C(=O)NC(=O)NC1CCCCC1)N1CCN(C(c2ccccc2)c2ccccc2)CC1 (stereo not given)	-1	8	-4	-8	-27	37*
COc1ccc(-n2nnnc2C(c2ccccc2)N2CCN(C/C=C/c3ccccc3)CC2)cc1 (stereo not given)	3	72*	-8	-22	-16	32*
COc1ccccc1CN1CCC(n2nccc2NC(=O)CCOc2ccccc2)CC1	1	21	-6	-7	-1	3
CCOC(=O)CS(=O)(=O)c1nc(-c2ccccc2)cc(C(F)(F)F)n1	2	15	-11	9	-8	38*
COc1ccc(CC(=O)NC(=S)Nc2cccc(C)c2)cc1	29	6	30*	5	-20	5
CCCCOc1ccc(C(O)(CCN2CCOCC2)c2ccccc2)cc1 (stereo not given)	3	5	-6	-5	0	-8
O=C(CCN1CCN2CCCC2C1)N1c2ccccc2Sc2ccc(Cl)cc21 (stereo not given)	1	11	-7	-10	-18	16
SMILES	M4 ag	CHRM5 antagonist	M5 ag	M5 PAM	CHRM4 PAM	CHRM4 antagonist
COCCn1c(=NC(=O)CCS(=O)(=O)c2ccccc2)sc2ccccc21	9	-1	-1	-2	-4	2
Cc1ccc(S(=O)(=O)Oc2ccc(C)cc2/C=N/N=C2\NC(=O)C(C)S2)cc1 (stereo not given)	0	-14	-9	18*	3	7
CCCN(CCO)CCCc1ccccc1	1	-3	-4	6	6	7
Cc1ccc(-c2nc(CS(=O)CC(=O)NCc3ccc(Cl)cc3)c(C)o2)cc1 (stereo not given)	0	-3	-2	-1	9	-15
CC(=O)NCCc1ccc(C(=O)COC(=O)c2cccs2)cc1	1	0	2	-3	4	-3
C=C1C(=O)[C@]23C[C@H]1CCC2[C@@]1(C)C(C[C@@H]3O)[C@](C)(C(=O)OC)CC[C@@H]1OC(C)=O (stereo not given in full)	16	17	11	-5	-15	58*
S=C(NCc1ccco1)Nc1ccc(Cl)c(Cl)c1	16	25	4	-14	-15	9
O=C1NN=C2CCCCCC12 (stereo not given)	0	-1	0	-3	4	-9
CC1CCN(c2c(NCC3CCC(C(=O)NC4CCCCCC4)CC3)c(=O)c2=O)CC1 (stereo not given)	1	-2	0	2	15	31*
O=C(COc1ncnc2ccc(Br)cc12)NC1CCCC1	2	-4	3	4	25*	-11
COc1ccccc1CCNC(=O)C(=O)c1cn(CC(=O)N2CCCC2)c2ccccc12	8	-7	-2	1	0	-23
Cc1cccc(NC(=O)CCC(=O)N2CCOCC2)n1	2	-14	-5	-7	8	-11
COc1ccc(N2CCN(S(=O)(=O)c3ccc(OC)cc3)CC2)cc1	3	6	2	-4	-7	-3
Cn1cc(C(=O)N2CCN(c3ccccn3)CC2)c(=O)c2cc(S(=O)(=O)N3CCOCC3)ccc21	1	-4	-2	20*	8	-7
O=C(N/N=C/C=C/c1ccccc1)C1CC1c1ccccc1 (stereo not given)	3	-10	-10	-2	17*	4
COC(=O)CCCC[C@@H]1O[C@H](CCc2ccccc2)CC2=C1C(=O)OC(C)(C)O2	15	7	1	-17	-7	-1
CC(C)C[C@H](CO)N(Cc1ccccc1)S(=O)(=O)N(Cc1ccccc1)[C@@H](CO)CC(C)C	11	13	4	-19	-11	34*

Screening results deposited in PubChem BioAssay by The Scripps Research Institute Molecular Screening Center.
